Laboratory results taken from ChEMBL document CHEMBL5647697, “Akt inhibition synergizes with polycomb repressive complex 2 inhibition in the treatment of multiple myeloma” (2019).
The source made the active and inactive calls. No cut-off for these calls is given here.

Key:
[1] = system: OPM-2; test: Synergistic activity against human OPM-2 cells assessed as combination index preincubated in presence of 1.25 uM GSK126 for 72 hrs followed by compound addition at 1.25 uM incubated for 48 hrs by MTT assay; type: functional
[2] = system: NCI-H929; test: Downregulation of CDK1 protein expression in human NCI-H929 cells incubated at 0.3 to 3 micromol/L for 48 hrs by Western blot analysis; type: functional, cell-based; details: dose 0.3-3 µmol/L
Procedure, shortened: (§1)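 MM.1S and H929 cells given TAS-117 at the indicated doses for 48 h. Protein levels assessed by immunoblot.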

[3] = system: MM1.S; test: Downregulation of CDK2 protein expression in human MM1.S cells incubated at 0.3 to 3 micromol/L for 48 hrs by Western blot analysis; type: functional, cell-based; details: dose 0.3-3 µmol/L; procedure, shortened: as §1
[4] = system: MM1.S; test: Induction of apoptosis in human MM1.S cells assessed as late apoptotic cells preincubated in presence of 5 micromol/L UNC1999 for 48 hrs followed by compound addition at 2 micromol/L incubated for 12 hrs by annexin V/PI staining based flow cytometry (reference value: 3.6%); type: functional; details: dose 2 µmol/L, at 2 µM
[5] = system: MM1.S; test: Downregulation of EZH2 protein expression in human MM1.S cells at 0.3 to 5 micromol/L for 6 to 48 hrs by Western blot analysis; type: functional, cell-based; details: dose 0.3-5 µmol/L, time 6-48 hrs
Procedure, shortened: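 MM.1S and H929 cells exposed to TAS-117 at the indicated doses for 48 h, or to 5 μmol/L for the indicated times. Immunoblot with GAPDH, Akt and H3 as loading controls; EZH2 quantified relative to GAPDH.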

[6] = system: OPM-2/BTZ; test: Synergistic activity against human OPM-2/BTZ cells assessed as combination index preincubated in presence of 2.5 uM UNC1999 for 72 hrs followed by compound addition at 2 uM incubated for 48 hrs by MTT assay; type: functional
[7] = system: NCI-H929; test: Synergistic activity against human NCI-H929 cells assessed as combination index preincubated in presence of 2.5 uM GSK126 […] at 0.125 uM incubated for 48 hrs by […]; type: functional
Procedure, shortened: (§2)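 Cells were exposed to the EZH2/EZH1 inhibitor (UNC1999 or GSK126) for 72 h in total, with the Akt inhibitor added for the last 48 h. Viability was read by MTS assay relative to untreated control cells, in triplicate. The combination index for each dose pair came from isobologram analysis.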

[8] = system: NCI-H929; test: Downregulation of EZH2 mRNA expression in human NCI-H929 cells at 0.3 to 3 micromol/L after 24 hrs by qRT-PCR analysis; type: functional, cell-based; details: dose 0.3-3 µmol/L
Procedure, shortened: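 MM.1S and H929 cells given TAS-117 at the indicated doses for 24 h. mRNA measured by RT-qPCR, fold change after normalization to GAPDH; SD of triplicates; significance versus untreated control.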

[9] = system: NCI-H929; test: Synergistic activity against human NCI-H929 cells assessed as combination index […] at 0.5 uM incubated for 48 hrs by […]; type: functional; procedure, shortened: as §2
[10] = system: OPM-2; test: Synergistic activity against human OPM-2 cells assessed as combination index preincubated in presence of 5 uM UNC1999 for 72 hrs followed by compound addition at 2.5 uM incubated for 48 hrs by MTS assay
[11] = system: NCI-H929; test: Cytotoxicity against human NCI-H929 cells assessed as reduction in cell viability at 0.3125 to 10 micromol/L after 48 hrs by MTS assay; type: functional, cell-based; details: dose 0.3125-10 µmol/L
Procedure, shortened: (§3)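 Seven myeloma lines (MM.1S, H929, OPM2/BTZ among them) exposed to TAS-117 at increasing concentrations up to 10 μmol/L for 48 h. Viability read by MTS against an untreated control; mean ± SD of triplicates.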

[12] = system: NCI-H929; test: Upregulation of EZH1 mRNA expression in human NCI-H929 cells at 0.03 to 3 micromo/L at 6 to 48 hrs by qRT-PCR analysis; type: functional, cell-based; details: dose 0.03-3 µmol/L, time 6-48 hrs
Procedure, shortened: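 EZH1 mRNA was measured by qRT-PCR in MM.1S and H929 cells. Dose series: cells were treated with graded TAS-117 for 24 h. Time course: cells were treated with 3 μmol/L for the indicated times. Fold change is after GAPDH normalization, relative to the untreated control. Data are SD of triplicates.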

[13] = system: OPM-2; test: Synergistic activity against human OPM-2 cells assessed as combination index preincubated in presence of 2.5 uM GSK126 for 72 hrs followed by compound addition at 1.25 uM incubated for 48 hrs by MTT assay; type: functional
[14] = system: MM1.S; test: Induction of apoptosis in human MM1.S cells assessed as necrotic cells preincubated in presence of 5 micromol/L UNC1999 for 48 hrs followed by compound addition at 2 micromol/L incubated for 12 hrs by annexin V/PI staining based flow cytometry (reference value: 0.17%); type: functional; details: dose 2 µmol/L, at 2 µM
[15] = system: OPM-2; test: Synergistic activity against human OPM-2 cells assessed as combination index preincubated in presence of 5 uM UNC1999 for 72 hrs followed by compound addition at 5 uM incubated for 48 hrs by MTS assay
[16] = system: OPM-2/BTZ; test: Synergistic activity against human OPM-2/BTZ cells assessed as combination index preincubated in presence of 5 uM GSK126 for 72 hrs followed by compound addition at 2 uM incubated for 48 hrs by MTT assay; type: functional
[17] = system: OPM-2/BTZ; test: Downregulation of CDK2 protein expression in human OPM-2/BTZ cells incubated at 0.3 to 3 micromol/L for 48 hrs by Western blot analysis; type: functional, cell-based; details: dose 0.3-3 µmol/L
[18] = system: OPM-2/BTZ; test: Cytotoxicity against human OPM-2/BTZ cells assessed as reduction in cell viability at 0.3125 to 10 micromol/L after 48 hrs by MTS assay; type: functional, cell-based; details: dose 0.3125-10 µmol/L; procedure, shortened: as §3
[19] = system: NCI-H929; test: Upregulation of p27 protein expression in human NCI-H929 cells incubated at 0.3 to 3 micromol/L for 48 hrs by Western blot analysis; type: functional, cell-based; details: dose 0.3-3 µmol/L
[20] = system: MM1.S; test: Downregulation of E2F1 protein expression in human MM1.S cells incubated at 0.3 to 3 micromol/L for 48 hrs by Western blot analysis; type: functional, cell-based; details: dose 0.3-3 µmol/L; procedure, shortened: as §1
[21] = system: MM1.S; test: Synergistic activity against human MM.1S cells assessed as combination index […] at 0.125 uM incubated for 48 hrs by […]; type: functional; procedure, shortened: as §2
[22] = system: NCI-H929; test: Downregulation of phospho-Rb protein expression in human NCI-H929 cells incubated at 0.3 to 3 micromol/L for 48 hrs by Western blot analysis; type: functional, cell-based; details: dose 0.3-3 µmol/L; procedure, shortened: as §1
[23] = system: OPM-2; test: Synergistic activity against human OPM-2 cells assessed as combination index preincubated in presence of 1.25 uM GSK126 for 72 hrs followed by compound addition at 5 uM incubated for 48 hrs by MTT assay; type: functional
[24] = system: NCI-H929; test: Downregulation of E2F1 protein expression in human NCI-H929 cells incubated at 0.3 to 3 micromol/L for 48 hrs by Western blot analysis; type: functional, cell-based; details: dose 0.3-3 µmol/L; procedure, shortened: as §1
[25] = system: OPM-2/BTZ; test: Synergistic activity against human OPM-2/BTZ cells assessed as combination index preincubated in presence of 2.5 uM GSK126 for 72 hrs followed by compound addition at 0.5 uM incubated for 48 hrs by MTT assay; type: functional
[26] = system: NCI-H929; test: Upregulation of EZH1 protein expression in human NCI-H929 cells at 0.03 to 3 micromol/L after 48 hrs by Western blot analysis; type: functional, cell-based; details: dose 0.03-3 µmol/L
Procedure, shortened: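 MM.1S and H929 cells were treated with graded TAS-117 for 48 h. EZH1 was detected by immunoblot and quantified relative to the GAPDH loading control.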

## C[C@]1(O)C[C@@](N)(c2ccc(-c3nc4n(c3-c3ccccc3)COc3ccncc3-4)cc2)C1 [PIFUSERTIB]
[1]
  CI: 1.29
[2]
  Activity: Active
[3]
  Activity: Active
[4]
  Activity: 25.3%
[5]
  Activity: Active
[6]
  CI: 0.483
[7]
  CI: 4.094
[8]
  Activity: Active
[9]
  CI: 4.395
[10]
  CI: 5.53
[11]
  Activity: Active
[12]
  Activity: Dose-Dependent Effect
[13]
  CI: 1.462
[14]
  Activity: 1.04%
[15]
  CI: 6.32
[16]
  CI: 0.967
[17]
  Activity: Active
[18]
  Activity: Active
[19]
  Activity: Active
[20]
  Activity: Active
[21]
  CI: 0.27
[22]
  Activity: Active
[23]
  CI: 11.425
[24]
  Activity: Active
[25]
  CI: 0.296
[26]
  Activity: Active
